# Only some compounds are listed: those with a hit (about 2.5% of all), similar ones and a draw of the others.
# MC4R antag cAMP – antagonists of human melanocortin 4 receptor (MC4R); inhibition, % at 6.5 µM; MC4R-expressing cells, MTII-stimulated cAMP, LANCE TR-FRET; P32245; 0.48% of 360,000 active;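 active = inhibition above its plate's cutoff, the mean of tested wells on that plate plus 3 SD, cut at about 29% in these data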;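 note: 0% = Melanotan II alone and 100% = Melanotan II plus saturating MCL0020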
# Target sequence (P32245 whole entry, looked up): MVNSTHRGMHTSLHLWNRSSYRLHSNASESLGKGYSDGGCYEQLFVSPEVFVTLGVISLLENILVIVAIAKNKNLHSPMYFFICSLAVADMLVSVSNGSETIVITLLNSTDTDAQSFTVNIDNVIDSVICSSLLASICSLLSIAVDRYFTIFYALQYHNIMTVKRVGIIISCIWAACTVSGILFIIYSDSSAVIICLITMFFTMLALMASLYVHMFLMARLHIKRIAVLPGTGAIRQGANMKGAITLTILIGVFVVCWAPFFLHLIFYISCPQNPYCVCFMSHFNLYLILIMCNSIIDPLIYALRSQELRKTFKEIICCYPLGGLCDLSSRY
#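 system = U2OS cells with stable human MC4R expression | also added = Melanotan II challenge after compound preincubation | dosing = one concentration, 6.5 µM nominal | incubation = compound 30 min, challenge 1 h, detection 1 h | measured by = TR-FRET with Eu-cAMP and labeled anti-cAMP, 671 nm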
# NALP1 inh – blocks the NALP1 inflammasome reconstituted in yeast; S. cerevisiae NALP1/ASC/caspase-1 growth, X-gal OD620, 72 h; inhibition, % at 10 µM; 0.61% of 280,000 active; AID 2071; in the data active = inhibition mostly above about 24%, no sharp cut-off; inactive = mostly below about 32%
# Tb MetRS inh – Trypanosoma brucei MetRS inhibition | 0.4% of 360,000 active | purified T. brucei MetRS, ATP depletion, Kinase-Glo luminescence | inhibition, % at 11.9 µM;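 active = inhibition above a per-plate cutoff of the control wells' mean inhibition plus 3 SD, cut at about 5.5% in these data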;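 note: 0% = DMSO wells median and 100% = median of wells with control inhibitor compound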
#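 Measured by: Kinase-Glo luciferase luminescence reporting remaining unconsumed ATP. Material: purified T. brucei MetRS enzyme. Doses: 11.9 µM compound single dose, 0.9% DMSO. Medium: HEPES buffer containing pyrophosphatase, BSA, spermine, DTT. Times: 15 min preincubation, 2 h reaction, all 25 °C. Reagent: methionine, ATP and bulk E. coli tRNA.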
# Bfl-1 A1 inh – inhibitors of the anti-apoptotic protein A1, read as caspase activation; MEF A1-2A-BIM cells, Caspase-Glo 3/7 luminescence, 3 h; percent of clofoctol response, vehicle zero; AID 2462; 0.066% of 330,000 active; caspase activation, % (concentration not given with the values);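 active = over half of replicate activation scores above 10%, or exactly half above 10 with the replicate mean above 10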
# NLRP3 yeast inh – NALP3 inhibition in yeast; 0.39% of 330,000 active; Yeast reconstituted NLRP3/ASC/caspase-1, beta-gal luminescence, 24 h; inhibition, % at 10 µM;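 active = inhibition of 50% or more; inactive = inhibition below 50%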;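 note: plate controls were induced DMSO wells for no effect and uninduced yeast grown without galactose for full effect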
# MC4R ag barr – activates human MC4R beta-arrestin recruitment | P32245 | U2OS MC4R beta-arrestin complementation, luminescence; percent of melanotan II response, DMSO zero | activation, % at 8.9 µM | 0.98% of 360,000 active | AID 540308;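 active = activation above a per-plate cutoff, the mean activation of sample wells on that plate plus 3 SD, cut at about 8% in these data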
# NALP3 yeast conf – confirmation of NALP3 inhibitors in yeast; shares compounds with NLRP3 yeast inh; yeast expressing human NALP3, luminescence; inhibition, % at 10 µM; 81% of 1,300 active; in the data active = inhibition above about 48%
# Casp1 ASC ctr – counter-screen for NALP3 inhibitors: yeast caspase-1-ASC; yeast expressing Caspase-1-ASC, luminescence counter screen; shares compounds with NLRP3 yeast inh; 66% of 1,000 active; inhibition, % at 10 µM
# NALP3 retest – confirmation retest of NALP3 inhibitors in yeast; shares compounds with NLRP3 yeast inh; yeast expressing human NALP3, luminescence read-out; inhibition, % at 10 µM; 53% of 1,000 active
# * marks the source's active call; other numbers are inactive results; / = no result given; + = active, no number. Cut-off read from the data, not from the text of the source, unless noted: active = inhibition above about 50%; inactive = the rest.
SMILES,MC4R antag cAMP,NALP1 inh,Tb MetRS inh,Bfl-1 A1 inh,NLRP3 yeast inh,MC4R ag barr,NALP3 yeast conf,Casp1 ASC ctr,NALP3 retest
CCOc1ccc(C(=O)NC(=S)Nc2ccccc2N2CCCCC2)cc1[N+](=O)[O-],11.7,46.4,-0.2,-0.6,19.7,-1.1,/,/,/
COc1cc(C(C[N+](=O)[O-])c2c(N)n(C)c(=O)n(C)c2=O)ccc1O (centres undefined),-10.5,-4.1,-0.8,-0.4,50.2*,-3.6,31.5,/,/
Cc1noc(C)c1C(=O)Nc1nc2ccc(Cl)cc2s1,8.9,7.8,-0.8,-7.5,57.9*,-1.3,71.8*,70.8*,57.9*
C[C@@H]1CN([C@H](C)CO)C(=O)CCCn2cc(nn2)CO[C@H]1CN(C)C(=O)Nc1ccnc(N2CCOCC2)c1,-1.0,/,0.2,/,/,-1.0,/,/,/
CN(CCC(=O)Nc1ccc2c(c1)OCO2)Cc1ccccc1,1.6,16.7,2.1,0.4,10.3,-1.9,/,/,/
COc1ccc(N=Nc2ccc(O)c3ncccc23)cc1,0.8,/,-0.7,-2.1,31.9,4.0,/,/,/
COc1ccccc1-c1nnc(SCC(=O)Nc2ccc(N3CCOCC3)cc2)n1C,11.0,/,-0.3,0.1,11.2,-0.9,/,/,/
C[C@]12CCC3C(CC[C@H]4CC(O)CC[C@]34C)C1CC/C2=N/O (some centres undefined),17.7,29.9,0.4,0.9,51.5*,-0.8,73.5*,71.0*,54.9*
CCc1ccc(N=Nc2ccc(O)c3[nH]cnc23)cc1,-1.4,/,-0.2,-4.5,50.9*,-1.1,42.7,23.9,33.9
Cc1ccc(NC(=O)CCNS(=O)(=O)c2cc(Br)cnc2N)c(Cl)c1,/,33.4,/,-0.3,8.9,/,/,/,/
Oc1ccc(N=Nc2ccc(Br)cc2)c(O)c1,-16.1,23.0,-0.5,-7.9,57.9*,-0.8,73.3*,43.8,35.9
N#C/C(C(N)=O)=c1/ccc2c(c1)N1C3=C(CCCC3)CC3CCCCC31N=2 (centres undefined),/,7.4,/,-1.0,57.4*,/,14.5,/,/
CCN(C(=O)C1CCN(S(=O)(=O)c2cccc3nonc23)CC1)c1ccccc1,1.3,-7.6,-0.5,-0.3,8.6,-1.3,/,/,/
O=C(CCCOc1ccccc1)NN1C(=O)NC2(CCCCC2)C1=O,11.7,/,-0.2,1.3,-4.5,-2.2,/,/,/
NCCCCCc1nnc(SCC(=O)c2ccc(Cl)cc2)o1,4.5,28.1,-0.1,0.3,20.6,0.3,/,/,/
Cn1ccc2c(-c3ccc4c(c3)OCCO4)cc3c(c21)C1CCC3O1 (centres undefined),/,/,-0.5,/,/,/,/,/,/
CSCc1c(C(=O)OCC(=O)c2ccc[nH]2)oc2ccccc12,-12.0,/,-0.4,/,51.0*,-1.3,67.5*,55.3*,41.5
CCc1noc(C)c1C(=O)Nc1nc2ccc(F)cc2s1,2.4,/,-0.4,0.4,68.4*,-0.5,78.3*,75.0*,65.5*
COc1cc(/C=N\Nc2nc3ccccc3[nH]2)cc(OC)c1OC,2.1,5.5,5.2,0.2,0.8,0.1,/,/,/
O=C(c1c[nH]c2ccccc12)N1CCN(Cc2ccccc2)CC1,19.7,3.0,0.8,-0.2,6.9,0.5,/,/,/
CCC(C)(C)C1CCC(NC(=O)c2ccc(S(=O)(=O)N3CCOCC3)cc2)CC1 (centres undefined),8.4,/,-0.2,-0.4,14.6,3.0,/,/,/
CCCCOc1ccc(CSCCNC(=S)Nc2ccccc2)cc1,9.6,5.6,0.6,-0.7,54.4*,-2.0,59.8*,61.9*,34.0
NCCc1nnc(SCc2c(F)cccc2Cl)o1,-0.9,5.5,-0.5,-1.4,77.5*,-3.7,87.8*,71.5*,83.0*
Cc1cc2nc(N3C(=O)CNC3=S)sc2cc1C,1.2,4.7,-0.8,-6.5,68.9*,-2.5,82.3*,/,/
COc1ccc(NC(=O)C2CC(=O)N(CCc3ccc(Cl)cc3)C2)cc1 (centres undefined),1.2,-4.3,3.5,-0.1,7.8,-0.7,/,/,/
SMILES,MC4R antag cAMP,NALP1 inh,Tb MetRS inh,Bfl-1 A1 inh,NLRP3 yeast inh,MC4R ag barr,NALP3 yeast conf,Casp1 ASC ctr,NALP3 retest
Oc1ccc(N=Nc2ccc3c(c2)OCCO3)c(O)c1,-3.0,/,-0.1,-7.8,50.1*,2.0,65.5*,/,/
Cc1nn(-c2c(Cl)cc(Cl)cc2Cl)c(=O)c2ccccc12,9.3,19.5,-0.2,0.5,62.7*,0.4,72.8*,59.2*,53.4*
Cc1cc(C(=O)COC(=O)c2csc3c2CCCC3)c(C)n1C,-0.4,-5.7,0.0,0.7,53.5*,2.0,62.3*,33.4,23.4
CCOC(=O)[C@]12CCC=C1N(Cc1ccc(Cl)cc1Cl)C(=O)[C@H](CC(=O)NCC13CC4CC(CC(C4)C1)C3)C2,/,/,-0.4,/,/,/,/,/,/
CC1=NN(C(=O)c2ccc(Br)cc2)C(O)(C(F)(F)OC(F)(F)F)C1 (centres undefined),-3.4,9.3,-0.4,-0.6,50.7*,-0.6,49.8*,/,/
COc1cccc(C(C(=O)NC2CCCC2)N2CCN(c3cc(C)ccc3C)CC2)c1OC (centres undefined),/,/,-0.8,/,/,/,/,/,/
CC(=O)N(C(C)=O)c1ncnc2c1c(-c1ccc(Cl)cc1)nn2C(C)(C)C,19.3,7.9,-0.5,0.5,10.2,0.9,/,/,/
Cc1ccc(CNS(=O)(=O)c2cc3c4c(c2)CCN4C(=O)CC3)cc1,15.9,/,0.0,2.1,4.0,-2.2,/,/,/
C=CCOc1ccc(/C=C/C(=O)OCC(=O)N(C)CC(=O)Nc2ccc(F)cc2)cc1,1.4,/,-0.5,-0.1,7.4,-0.5,/,/,/
N#CCCN(Cc1cccnc1)CN1C(=O)c2ccccc2C1=O,3.4,/,-0.2,/,/,1.2,/,/,/
c1ccc2nc(-c3nc4ccccc4[nH]3)ccc2c1,-1.9,13.6,-2.7,-7.3,53.2*,0.6,67.2*,41.6,41.6
O=C(Nc1cc(Cl)ccc1-n1cncn1)c1ccc([N+](=O)[O-])s1,11.2,45.2*,0.3,0.4,82.4*,-3.0,90.8*,/,/
Cc1cscc1-c1cc2nc(NCCCN(C)C)n(C)c(=O)c2s1,4.6,/,-0.2,/,/,-0.2,/,/,/
O=C(Oc1cc(=O)oc2c1c(=O)n1c3c(cccc23)CC1)c1ccccc1,15.6,-3.5,0.1,0.7,64.3*,1.4,76.5*,56.3*,62.6*
COC(=O)CN(c1ccc(C)cc1)S(=O)(=O)c1ccc(F)cc1,-6.8,10.2,-0.1,-0.5,58.0*,1.4,55.3*,/,/

# Screening data deposited in PubChem BioAssay by several laboratories.
